# proKLK7 act: activators of human kallikrein-7 zymogen; purified proKLK7, EDANS-DABCYL substrate fluorescence; 100% is mature enzyme control, 0% vehicle; 370,000 tested, 0.9% active; activation, % at 7 µM; P49862;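 active = activation above the mean of all tested compounds plus 3 SD, computed per campaign excluding outliers beyond control limits, cut at about 13% in these data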
# procasp3 activ: activates human procaspase-3; activation, % at 8.5 µM; recombinant procaspase-3 D3A, Ac-DEVD-pNA absorbance 405 nm; P42574; 330,000 tested, 0.11% active; AID 463141;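 active = activation above the mean of all tested compounds plus 3 SD, cut at about 21% in these data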;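 note: 0% = DMSO alone and 100% = DMSO wells spiked with extra 5 µM PC-3 D3A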
# Target sequence (P42574 whole entry D9A/D28A/D175A): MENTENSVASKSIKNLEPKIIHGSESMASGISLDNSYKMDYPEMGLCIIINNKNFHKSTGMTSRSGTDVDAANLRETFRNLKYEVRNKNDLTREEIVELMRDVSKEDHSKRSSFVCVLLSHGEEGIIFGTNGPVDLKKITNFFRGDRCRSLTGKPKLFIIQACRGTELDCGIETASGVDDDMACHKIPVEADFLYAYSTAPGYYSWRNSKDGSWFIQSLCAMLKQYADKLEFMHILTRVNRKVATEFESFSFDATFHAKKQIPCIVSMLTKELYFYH
#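 Assay system: Procaspase-3 D3A mutant, all three cleavage aspartates alanine. Buffer or medium: Zinc-free HEPES saline buffer with Triton X-100. Times: 1 h compound preincubation, 2 h substrate hydrolysis at 25 °C. Measured by: 405 nm absorbance of p-nitroaniline, reads at 0 and 120 min. Read-out basis: percent activation relative to control range. Replicates: singlicate.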
# procasp7 counter: counter-screen for procaspase-3 activators: activators of human procaspase-7. recombinant procaspase-7, Ac-DEVD-pNA absorbance 405 nm; D23A/D198A/D206A triple mutant, cannot self-cleave; scale: DMSO 0, 5 µM enzyme 100. 330,000 tested, 0.093% active. activation, % at 8.5 µM;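 active = percent activation above the screen-wide mean plus 3 SD, cut at about 25% in these data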
# Target sequence (P55210 whole entry D23A/D198A/D206A): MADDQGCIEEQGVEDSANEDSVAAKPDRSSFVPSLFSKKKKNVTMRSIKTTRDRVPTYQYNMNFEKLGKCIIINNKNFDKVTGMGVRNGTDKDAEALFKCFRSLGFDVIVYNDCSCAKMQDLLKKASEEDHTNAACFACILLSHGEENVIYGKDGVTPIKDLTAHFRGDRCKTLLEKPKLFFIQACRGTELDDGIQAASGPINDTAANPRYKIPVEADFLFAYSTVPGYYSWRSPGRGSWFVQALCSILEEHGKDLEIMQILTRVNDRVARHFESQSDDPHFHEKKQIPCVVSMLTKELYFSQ
#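 System: Uncleavable procaspase-7 mutant enzyme; Amount: 2 µM procaspase-7 mutant as dispensed; Schedule: 1 h compound preincubation, 2 h substrate cleavage, 25 °C; Measured by: 405 nm absorbance of p-nitroaniline; Evaluation: percent activation from buffer-corrected 0–120 min absorbance change; Control set: low DMSO alone, high DMSO plus 5 µM PC-7.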
# Neddyl block: cullin neddylation inhibition | P61081+Q13564 | TR-FRET cullin neddylation, biochemical | calls only at 25 µM | 360,000 tested, 0.58% active; in the data active = inhibition above about 36%
# * = called active by the depositor; i = inactive; x = no result shown; + = active, no number. An excerpt weighted towards active compounds, which were near 1.6% of everything screened.
SMILES,proKLK7 act,procasp3 activ,procasp7 counter,Neddyl block
CC(C)N1CCCCC(NC(=O)c2ccc(F)cc2)C1=O (stereo not given),0,x,x,x
O=C(c1c(F)cccc1F)N1CCC(Oc2cccnc2)CC1,0,x,x,x
CC(C)CN1CCC(CN2C(=S)NC[C@@H]2Cc2ccccc2)CC1,0,x,x,x
Cc1ccc(NC(=O)CSc2nc3ccccc3nc2N2CCCC2)cc1,0,40*,-2,i
Cc1cccn2c(=O)c3cc(C(=O)NC4CCCC4)sc3nc12,4,-1,-2,+
Cc1cccc(NC(=S)N/N=C/c2cccn2Cc2ccc(F)cc2)c1,-2,-15,-5,+
O=C(NNc1ccnc2cc(Cl)ccc12)C1CCCCC1,0,6,1,i
Brc1ccc(-c2csc(N3CCC(c4ccccc4)C3)n2)cc1 (stereo not given),-1,34*,11,i
O=S(=O)(c1cccs1)N1CCCc2nc(-c3ccc(F)cc3)ccc21,0,x,x,x
CCC(C)(C)C1CCc2c(sc(NC(=O)c3ccccc3C(=O)O)c2C#N)C1 (stereo not given),0,4,-3,+
COc1ccc(-c2cc3ccccc3n2CC(O)CNC(CO)(CO)CO)cc1 (stereo not given),0,3,-3,+
COc1ccc(NC(=O)COc2ccc3c(C)cc(=O)oc3c2)cc1S(=O)(=O)N1CCCCC1,-11,2,16,+
Cc1ccc(N2C(=O)c3ccccc3NC2c2ccccc2O)cc1 (stereo not given),-11,0,-1,x
COC(=O)c1sc(-c2ccc(C(C)(C)C)cc2)cc1NC(=O)CSCC(=O)O,-4,-11,4,+
c1ccc(-c2cnc(-c3cccnc3)o2)cc1,2,1,4,x
CN1CCN(C(=O)C[C@H]2C[C@H]3c4cc(NC(=O)NC5CCCCC5)ccc4O[C@H]3[C@@H](CO)O2)CC1,1,x,x,i
CCN(CC)S(=O)(=O)c1ccc(O)c(NC(=O)c2cc(-c3cc(OC)c(OC)c(OC)c3)nc3ccccc23)c1,x,-14,-16,+
CCCCn1c(SCC(=O)NC(C)CC)nc2ccc(N3CCOCC3)cc2c1=O (stereo not given),2,7,7,x
O=c1c(O)c(-c2ccccc2)oc2cc(O)cc(O)c12,-1,-4,-3,i
COc1cc(C2C(C#N)=C(N)OC3=C2C(=O)CCC3)c([N+](=O)[O-])cc1OC (stereo not given),25*,-8,-7,i
COc1ccc2[nH]c(=O)c(-c3nnn(-c4ccc(Cl)nc4)n3)cc2c1,x,1,-10,+
Cc1ccc2ccccc2[n+]1CCCS(=O)(=O)[O-],0,-1,4,i
O=C1CCCc2oc3c(cc(NS(=O)(=O)c4ccc5c6c(cccc46)C(=O)N5)c4ccccc43)c21,26*,0,2,i
CCOC(=O)C(C)Sc1nc(-c2ccco2)cc(C(F)(F)F)c1C#N (stereo not given),-6,-13,-24,+
Cc1ccc(S(=O)(=O)Nc2nc3ccccc3nc2NCC2CCCO2)c(C)c1 (stereo not given),4,5,0,+
SMILES,proKLK7 act,procasp3 activ,procasp7 counter,Neddyl block
O=C(N/N=C/c1c(O)n(Cc2ccccc2)c(=O)c2ccccc12)c1cccnc1,-2,-60,-61,+
c1ccc(-c2cc3c(ccc4nonc43)nn2)cc1,0,3,-4,i
CC(C)(C)S(=O)N1C[C@@H]2CC(=O)C=C2[C@H]1CCO (stereo not given in full),0,x,x,x
O=C(/C=C(\Nc1cc(Cl)c(Cl)c(Cl)c1)c1ccccc1)c1ccccc1,-1,x,x,x
Cc1cc(C(=O)N/N=C/c2cc(N=Nc3ccccc3)ccc2O)n[nH]1,x,18,26*,i
CC(=O)N1N=C2/C(=C/c3ccccc3)CCCC2C1c1ccccc1 (stereo not given),1,-4,-5,+
Cc1c(O)ccc2c(CN(C)Cc3ccccc3)cc(=O)oc12,-74,11,22,x
COC(=O)c1ccccc1NS(=O)(=O)c1ccc2c3c(cccc13)C(=O)N2,2,-4,-8,x
COc1ccc(CC(=O)Nc2cccc(-c3cn4ccccc4n3)c2)cc1,1,3,0,i
Cc1ccc(C(=O)Nc2sc3c(c2C(=O)O)CCC(C)C3)o1 (stereo not given),1,3,5,+
CCN=C1S/C(=C\c2ccc(Sc3ccc(Cl)cc3)o2)C(=O)N1CC,0,-9,-2,+
COc1cc(NC(=O)c2ccc(Cl)cc2Cl)ccc1-c1cc2ccccc2oc1=O,-6,7,-8,i
COC(=O)[C@]12C[C@H](CC(=O)NCc3ccc(OC)c(OC)c3)C(=O)N(Cc3cccc4ccccc34)C1=C[C@H](COCc1ccccc1)O[C@@H]2C,0,x,x,x
Cc1ccc(NC(=O)CSc2nnc(-c3cc(-c4ccc(Cl)cc4)n[nH]3)n2N)cc1,0,x,x,x
Cc1ccc(Nc2nc(C)nc3c2oc2ccccc23)cc1,-1,14,6,+
CCOc1ccc(OCC(=O)N2CCC3(CC2)CC(=O)c2ccccc2O3)cc1,0,-9,9,i
O=C(N/N=C/c1sc(N2CCOCC2)nc1-c1ccccc1)c1cccc(S(=O)(=O)N2CCOCC2)c1,-38,2,-9,+
CCOC(=O)Cc1csc(NC(=O)/C=C/c2ccco2)n1,1,5,-8,i
COc1ccc2[nH]c3c(=O)n(N)c(C)nc3c2c1,7,3,13,x
COC(=O)C1CN(Cc2ccc(OC)cc2)CCS(=O)(=O)N1Cc1ccc(C(F)(F)F)cc1 (stereo not given),0,x,x,x
COc1cccc(N2CCN(c3ncnc4c3[nH]c3ccc(F)cc34)CC2C)c1 (stereo not given),1,-4,-1,+
COc1cccc(Nc2nc(C(N)c3ccccc3)cs2)n1 (stereo not given),0,x,x,i
Cc1ccc(C2NC(=O)c3n[nH]c(C)c32)cc1 (stereo not given),1,x,x,x
CC(C)Cn1nc(NC(=O)c2ccco2)c2cc3ccccc3nc21,2,-6,-3,+
Cc1cc(/C=N/NC(=O)c2cccs2)c(C)n1-c1ccccc1,-1,11,-4,+
O=C(O)c1cccc(N/N=C/c2sc(N3CCOCC3)nc2-c2ccccc2)c1,0,-7,-6,+
Cc1ccc(C2=CC(c3ccccc3)n3ncnc3N2)cc1 (stereo not given),53*,-4,-4,x
CN(C)C=Nc1nc2c(Br)ccc(Br)c2cc1C(=O)NCC(C)(C)C,0,x,x,x
COc1ccc(NC(=O)c2cc(-c3ccco3)nc3ccccc23)cn1,-4,2,-3,i
Cc1cc(Nc2ccccc2)nc(-c2ccccc2O)n1,2,0,-2,i

# Assay outcomes from PubChem BioAssay.
